# Assay results pooled from the literature.
# Target: MAP/microtubule affinity-regulating kinase 3 (MARK3, Homo sapiens, UniProt P27448)
SMILES,test,setting,quantity,value
O=C(NCCCNc1nc(Nc2cccc(NC(=O)N3CCCC3)c2)ncc1C1CC1)C1CCC1,"enzyme activity, inhibitor, radiometric",1 µM,remaining activity,0%
CN1CC(Oc2cnc(C#N)cc2-c2ccn3nc(NC(=O)C4CC4)cc3c2)C1,"enzyme activity, inhibitor",1 µM,inhibition,17%
NS(=O)(=O)c1ccc(CNc2nc(Nc3cccc(NC(=O)N4CCCC4)c3)ncc2Br)cc1,"enzyme activity, inhibitor, radiometric",1 µM,remaining activity,63%
CCC(=N\O)/C(C)=C/c1ccc(F)cc1,"cell-free assay, competition with immobilised ligand",1 µM,remaining binding,86%
Oc1ccc(-c2nc(-c3ccncc3)c(-c3ccc(F)cc3)[nH]2)cc1,cell-free assay,0.5 µM,remaining signal,105%
CN1CCc2cc(Nc3ncc(C4CC4)c(NCCCNC(=O)C4CCC4)n3)ccc2C1,"enzyme activity, inhibitor, radiometric",1 µM,remaining activity,-4%
CN(C)C(=O)Cn1cc(-c2nc(C3(c4ccc(-c5cnc(N)nc5)cc4)CC3)no2)cn1,"cell-free assay, competition with immobilised ligand",1 µM,remaining binding,100%
c1cc(CN2CCOCC2)cc(Nc2ncc(C3CC3)c(NCCc3c[nH]cn3)n2)c1,"enzyme activity, inhibitor, radiometric",1 µM,remaining activity,0%
Cc1cc(NC(=O)c2cccc(S(F)(F)(F)(F)F)c2)cc(-n2ccn3nc(-c4cccnc4)cc23)c1,"cell-free assay, competition with immobilised ligand",1 µM,remaining binding,100%
COc1cc(/C=C/C(=O)CC(=O)/C=C/c2ccc(O)c(OC)c2)ccc1O,"enzyme activity, inhibitor",1 µM,activity vs control,90%
COc1ccc(COc2ccc(Cc3cnc(N)nc3N)cc2OC)cc1,cell-free assay,0.5 µM,remaining signal,103%
O=C(CSc1nc2nccnc2c(=O)n1CCc1ccccc1)Nc1nccs1,"enzyme activity, inhibitor",10 µM,inhibition,7%
NS(=O)(=O)c1ccc(CNc2nc(Nc3cccc(CN4CCOCC4)c3)ncc2C2CC2)cc1,"enzyme activity, inhibitor, radiometric",1 µM,remaining activity,109%
Nc1ncnc2occ(-c3ccc(NC(=O)Nc4cc(C(F)(F)F)ccc4F)cc3)c12,"cell-free assay, inhibitor",20 µM,remaining signal,15%
O=C(NS(=O)(=O)c1ccc(NCC2CCOCC2)c([N+](=O)[O-])c1)c1ccc(N2CCN(Cc3ccc(C(F)(F)F)cc3-c3ccc(Cl)cc3)CC2)cc1Oc1cnc2[nH]ccc2c1,"cell-free assay, competition with immobilised ligand",1 µM,remaining binding,100%
c1ccc(CNc2nc(N3CCOc4ccccc43)nc3c2CCCC3)cc1,"target engagement in cells, inhibitor, chemoproteomics",20 mM,inhibition,3%
O=C(Nc1cnc(Oc2ccc(F)cc2)nc1)N1CCc2ncccc2[C@@H]1c1ccc(F)cc1,"cell-free assay, competition with immobilised ligand",1 µM,remaining binding,100%
O=C(NCCCNc1nc(Nc2cccc(NC(=O)N3CCCC3)c2)ncc1I)c1cccs1,"enzyme activity, inhibitor, radiometric",1 µM,remaining activity,-4%
CCCS(=O)(=O)Nc1ccc(F)c(C(=O)c2c[nH]c3ncc(-c4ccc(Cl)cc4)cc23)c1F,"enzyme activity, inhibitor",1 µM,inhibition,< 10%
NS(=O)(=O)c1ccc(CNc2ccnc(Nc3cccc(CN4CCOCC4)c3)n2)cc1,"enzyme activity, inhibitor, radiometric",1 µM,remaining activity,113%
O=C1NC(=O)c2cc(Nc3ccc(F)cc3)c(Nc3ccc(F)cc3)cc21,cell-free assay,0.5 µM,remaining signal,90.8%
CC1=C(C#N)[C@@H](c2ccc3[nH]nc(C)c3c2)C(C#N)=C(c2ccc(Cl)cc2)N1,"cell-free assay, competition with immobilised ligand",1 µM,remaining binding,100%
